b-catenin transl: modulators of beta-catenin nuclear translocation; nuclear translocation activity, % at 5 µM; 190,000 compounds, 0.3% hits; HeLa beta-catenin nuclear translocation, immunofluorescence imaging;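 active means nuclear translocation activity above 50% at 5 µM, with a well cell count of 50 or more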;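 further: per-cell ratio of nuclear to cytoplasmic median beta-catenin stain intensity; plate controls were DMSO negative control for no effect and GSK-3 inhibitor IX positive control for full effect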
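Read-out: Nuclear/cytoplasmic beta-catenin signal ratio, % activation | Assay system: Human HeLa cell line | Times: 24 h compound exposure at 37°C, 5% CO2 | Signal: Fluorescence imaging of beta-catenin antibody stain plus DAPI | Dosing: 5 µM primary, 0.02–20 µM confirmation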
Pf gametocyte: inhibitors of late stage P. falciparum gametocyte viability; 150,000 compounds, 0.065% hits; P. falciparum stage V gametocytes, ATP luminescence, 24 h; inhibition, % at 10.9 µM;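 active means inhibition above the mean plus 3 SD of compounds within the control limits, set per campaign, cut at about 38% in these data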;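 further: 0% = DMSO wells and 100% = medium only without gametocytes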
WT yeast gro inh: growth inhibition of WT yeast, mitochondrial fusion screen | mitochondrial fusion phenotypic screen, WT strain | inhibition, % at 10 µM | 190,000 compounds, 2.1% hits | AID 1362; in the data active means inhibition above about 58%; tested in S. cerevisiae
KCC2 mod: modulators of human KCC2 chloride dependent transport; AID 1456; B-score of Tl+ flux slope (higher = more flux/activation; lower = inhibition) at 10 µM; 190,000 compounds, 2.2% hits; KCC2 cells, thallium flux FluoZin-2 fluorescence;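 active means thallium flux slope and its plate-corrected score both differing from the plate sample mean at a set confidence after two filtering rounds, in either direction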;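 further: slope of fluorescence scaled to starting intensity during 10 to 20 s after thallium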
Target sequence (Q9H2X9 whole entry, looked up): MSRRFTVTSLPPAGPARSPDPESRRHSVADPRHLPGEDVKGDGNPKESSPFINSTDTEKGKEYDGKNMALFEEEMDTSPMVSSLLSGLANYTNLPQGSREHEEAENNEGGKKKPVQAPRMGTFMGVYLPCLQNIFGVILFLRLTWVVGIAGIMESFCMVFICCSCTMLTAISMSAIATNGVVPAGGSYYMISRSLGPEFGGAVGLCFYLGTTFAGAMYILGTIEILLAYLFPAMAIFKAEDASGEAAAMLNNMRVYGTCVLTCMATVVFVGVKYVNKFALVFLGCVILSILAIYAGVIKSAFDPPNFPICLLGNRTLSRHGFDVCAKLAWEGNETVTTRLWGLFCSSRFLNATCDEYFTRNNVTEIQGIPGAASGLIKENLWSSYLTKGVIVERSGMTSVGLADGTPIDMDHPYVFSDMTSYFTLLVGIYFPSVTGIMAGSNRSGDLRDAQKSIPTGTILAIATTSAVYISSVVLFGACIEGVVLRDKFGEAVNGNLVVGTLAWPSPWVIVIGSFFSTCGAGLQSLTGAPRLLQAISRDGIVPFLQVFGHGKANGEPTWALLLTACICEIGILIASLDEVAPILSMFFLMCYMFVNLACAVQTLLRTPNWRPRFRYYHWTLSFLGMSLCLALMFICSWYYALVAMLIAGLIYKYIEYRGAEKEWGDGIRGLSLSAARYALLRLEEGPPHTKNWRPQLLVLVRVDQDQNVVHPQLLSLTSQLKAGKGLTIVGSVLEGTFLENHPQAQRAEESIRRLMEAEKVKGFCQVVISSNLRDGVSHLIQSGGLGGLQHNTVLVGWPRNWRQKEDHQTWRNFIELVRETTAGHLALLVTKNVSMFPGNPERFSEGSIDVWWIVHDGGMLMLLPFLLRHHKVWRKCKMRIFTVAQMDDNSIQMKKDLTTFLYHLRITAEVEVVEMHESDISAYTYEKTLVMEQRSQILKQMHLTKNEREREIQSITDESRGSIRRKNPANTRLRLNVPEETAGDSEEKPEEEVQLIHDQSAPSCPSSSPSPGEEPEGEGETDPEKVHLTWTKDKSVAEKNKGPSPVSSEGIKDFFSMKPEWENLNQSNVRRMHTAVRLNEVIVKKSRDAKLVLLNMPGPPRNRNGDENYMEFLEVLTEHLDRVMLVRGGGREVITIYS
MT stabilizer: microtubule stabilization, imaging screen. % tubulin-high responders, % at 10 µM. HeLa tubulin immunostaining HCS, 24 h; share of cells brighter than vehicle mean+2SD. AID 2205. 200,000 compounds, 0.83% hits;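 active means plate Z-score above 3 for both tubulin-high and condensed-nucleus cell shares, with cell loss under 80%, at 10 µM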;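 further: anti alpha tubulin signal scored within the nucleus-defined area of each cell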
* = called active by the depositor; i = inactive; ? = inconclusive; . = no result given. Shown are actives, neighbours in structure and some others; about 4% of the full set was active somewhere.

SMILES	b-catenin transl	Pf gametocyte	WT yeast gro inh	KCC2 mod	MT stabilizer
Cc1oc2c(c1C(=O)NCc1cccnc1)C(=O)c1ccccc1C2=O	?	.	88*	0.55	42
COc1ccc(NC(=S)NCc2ccc3c(c2)OCO3)cc1	1	-47	3	-0.65	2
Cc1[nH]n(-c2ccccc2)c(=O)c1C(=O)c1cccc(F)c1	0	8	1	0.54	6
O=[N+]([O-])c1ccc(S(=O)(=O)Nc2ccc(-c3csc(-c4ccccc4)n3)cc2)cc1	0	.	95*	.	2
CCc1ccc(C2C3=C(CC(C)(C)CC3=O)Nc3c2c(=O)[nH]c2nc(C)nn32)cc1 (stereo not given)	-4	9	6	-0.9	2
CC1(C)CC(=O)C(C=Nc2ccc3[nH]ncc3c2)=C(O)C1	0	.	84*	.	6
COc1ccc(-c2csc(-c3ccccc3)n2)c(OC)c1	0	.	73*	-0.03	1
CC(C)c1ccc(NC(=S)NCc2ccc3c(c2)OCO3)cc1	-2	-9	67*	-1	2
COc1cccc(/C=N/NC(=O)c2csc(-n3nc(C)cc3C(F)(F)F)n2)c1	30	-20	10	0.11	43*
Cc1c(NC(=S)SCc2ccccc2)c(=O)n(-c2ccccc2)n1C	0	14	5	1.4	1
CC(C)(C)c1ccc(OC(=O)c2ccc3nsnc3c2)cc1	0	.	73*	.	1
CN1C/C(=C/c2ccsc2)C(=O)/C(=C/c2ccsc2)C1	4	3	4	-0.072	4
CCCCC(=Nc1ccccc1OC)C1=C(O)CC(c2ccccc2)CC1=O (stereo not given)	-2	-5	-1	-1.7	2
CCOC(=O)CSC1=C(C#N)C(c2ccc(OC)cc2)C2=C(CC(C)(C)CC2=O)N1 (stereo not given)	1	.	24	-0.55	5
COc1cccc(Nc2c3c(nc4c(-c5ccccc5)c(C)nn24)CCC3)c1	4	3	67*	1.4	4
CCOC(=O)C1=C(C)NC(C)=C(C(=O)OCC)C1c1nc2ccccc2[nH]1	.	-9	6	0.39	1
O=C(/C=C/c1ccco1)NC(=S)Nc1ccccc1N1CCOCC1	1	8	5	-0.75	1
COc1cc(/C=N/NC(=O)c2ccccc2Cl)ccc1Oc1ccc([N+](=O)[O-])cn1	2	-2	-20	-1.1	17*
Cc1ccc(-n2nc(C)c(Sc3ccccc3[N+](=O)[O-])c2N)cc1	.	-5	53	-0.96	3
Cc1c(/C=N\NC(=O)C2COc3ccccc3O2)c2ccccc2n1C (stereo not given)	58*	3	9	-0.59	6
N/C(=N/OC(=O)c1ccccc1Cl)c1ncc([N+](=O)[O-])s1	4	19	.	-0.59	.
O=C(NCCc1ccccc1)C(=O)NC1CCCCC1	3	-10	5	-1.4	1
Cc1ccc(C)c(SCC(=O)Nc2cccc(S(=O)(=O)NC3=NCCCCC3)c2)c1	-2	-19	2	-2	1
Cc1nn2cc(-c3cccc(Cl)c3)cnc2c1Br	1	-8	2	0.62	16*
CNC(=O)C1(C(F)(F)F)C/C(=C\CCO)CCCO1 (stereo not given)	.	-24	.	.	.
SMILES	b-catenin transl	Pf gametocyte	WT yeast gro inh	KCC2 mod	MT stabilizer
CCCCCCCCCC[n+]1cccc2c3ccccc3ccc21	.	28	80	-1.9	48
O=C1Nc2ccc(Cl)cc2[C@@](C#CC2CC2)(C(F)(F)F)O1	1	.	82*	-1.5	.
COCCNC(=O)CN(C(=O)c1ccc(N2CCCC2)nc1)c1ccc(Cl)cc1	.	18	.	.	.
O=C(Cn1cc(C(=O)C(F)(F)F)c2ccccc21)N1CCOCC1	1	.	-21	0.34	3
N#C/C(=C(/O)COc1ccc(Br)cc1)c1nnc2n1CCCCC2	1	3	0	0.36	4
COc1cc(/C=C2\SC(=N)N(c3ccc(F)cc3)C2=O)ccc1O	2	3	3	-1	10*
Fc1ccc(N2CCN(C3=Nc4cccc5cccc3c45)CC2)cc1	-1	-8	59*	-1.4	1
Cc1c(C(=O)N/N=C/c2ccc(Cl)cc2)[nH]c2ccc(Cl)cc12	119*	-14	75	2.5	6
Cc1cc(NCCN2CCOCC2)n2ncc(-c3ccccc3)c2n1	-1	-10	9	.	4
Cc1ccc(CC2SC(=Nc3ccccc3)N(c3ccccc3)C2=O)cc1 (stereo not given)	-1	.	61*	-0.6	2
COc1ccc(C/C(C)=N/NC(=S)Nc2ccccc2)cc1	.	8	13	32*	3
CC(Oc1ccccc1)C(=O)N1CCN=C1SCc1ccccc1F (stereo not given)	-3	4	.	-1.5	.
COc1ccccc1CNC(=O)c1ccccc1OCc1ccc(F)cc1	3	.	67*	-1.9	2
O=C(NNC(=O)c1cnccc1C(F)(F)F)c1cccc(Cl)c1	3	12	.	0.0054	.
C#CCNC(=O)C1=C[C@H](C)C[C@H](OCc2ccc(CO)cc2)O1	.	4	.	.	.
Cc1ccccc1C(=O)NNC(=S)NC(=O)c1ccccc1	0	.	50	30*	5
Clc1ccc(CNc2nc(CN3CCOCC3)nc3scc(-c4ccccc4)c23)cc1	0	22	79*	-1.1	3
CN1C(=O)C(CC(=O)NC2CCCCC2)SC1=Nc1ccccc1 (stereo not given)	-1	3	-13	-0.31	5
CCOc1cc(C2NN=C(c3ccc(C)cc3)S2)ccc1O (stereo not given)	6	0	13	41*	2
COc1ccc(C2C(C(=O)NCc3ccccn3)CCC(=O)N2c2cc(OC)c(OC)c(OC)c2)cc1 (stereo not given)	0	3	-18	0.83	2
CC(C)=C1C2CCC1C(C(=O)Nc1sc(C)c(-c3ccc(C(C)C)cc3)c1C(N)=O)C2C(=O)O (stereo not given)	-1	.	62*	-1.6	2
COc1ccc(Nc2nc(-c3c(C)nc4ncccn34)cs2)cc1	56*	-10	32	-2.1	14*
CCC1Oc2ccc(C)cc2N(CC(=O)N2CCCC2)C1=O (stereo not given)	.	-16	.	.	.
CCOC(=O)c1ccc(NC(=S)NCCc2ccc(OC)c(OC)c2)cc1	0	-2	.	-0.84	.
Clc1ccc(-c2csc(Nc3ccccc3)[n+]2Cc2ccco2)c(Cl)c1	2	9	72*	0.11	2
O=C(c1cnc(-c2ccc(Cl)cc2)s1)c1ccc(Cl)cc1Cl	.	.	73*	0.79	3
CCS(=O)(=O)c1ccc(OC)c(N=Nc2ccc(O)c3ncccc23)c1	0	.	12	0.51	1
COc1ccc(NC(=O)C(=O)NNC(=O)c2cccs2)c(OC)c1	0	.	-7	11*	3
COc1ccc(NC(=O)Cc2ccc(-c3ccccc3)cc2)cn1	96*	5	3	-0.48	26*
COc1ccc(C2=NOC(CNC(=S)N3CCOCC3)C2)cc1 (stereo not given)	0	18	.	0.34	.

Source: PubChem BioAssay
